Results of several laboratories.
Each line is one published result; the experiments were not run side by side.
Read-out: cell growth or viability

SMILES	cell line	technique	concentration	time	endpoint	result
COc1ccc(CN2CCc3cc(OS(N)(=O)=O)c(OC)cc3C2)cc1OC	DU-145	WST-1		96 h	GI50	8.54 µM
O=C(O)/C=C/c1cccc(C(c2c[nH]c3ccccc23)c2c[nH]c3ccccc23)c1	DU-145	MTT	100 µM	48 h	inhibition	28%
COc1cc2c(cc1O)CCN(Cc1cccc(O)c1)C2	DU-145	WST-1		96 h	GI50	> 100 µM
COc1ccc(-c2ccc(-c3ccc(C(=N)N)nc3)s2)cc1Cl	SF-295	SRB			GI50	1.8 µM
COc1cc(Nc2nccc(-c3cnn4nc(OC)ccc34)n2)cc(C(F)(F)F)c1	MOLT-4	ATP luminescence			IC50	0.27 µM
COc1ccc(-c2ccc(-c3ccc(C(=N)N)nc3)s2)cc1	SF-295	SRB			GI50	1.71 µM
COc1cccc(Oc2ccccc2NC(=O)CNC(=O)c2cccc3ccccc23)c1	MOLT-4	SRB		48 h	GI50	0.661 µM
O=C(O)/C=C/c1ccc(C(c2c[nH]c3ccccc23)c2c[nH]c3ccccc23)s1	DU-145	MTT	100 µM	48 h	inhibition	55%
CC(=O)O[C@@]12CO[C@@H]1C[C@H](O)[C@@]1(C)C(=O)[C@H](O)C3=C(C)[C@@H](OC(=O)[C@H](O)[C@@H](NC(=O)OC(C)(C)C)c4ccccc4)C[C@@](O)([C@@H](OC(=O)c4ccccc4)[C@H]21)C3(C)C	LNCaP	trypan blue	3 nM	72 h	inhibition	> 65%
COc1ccc(CN2CCc3cc(OS(N)(=O)=O)c(OC)cc3C2)cc1	DU-145	WST-1		96 h	GI50	57.2 µM
C[C@@H](NC(=O)[C@H](CCCCNC(=O)C(F)(F)F)NS(C)(=O)=O)C(=O)N[C@@H](CCCNC(=N)N)C(N)=O	Jurkat	MTT		72 h	EC50	21.2 to 28.1 µM
Cn1cc(C(c2ccc(C(=O)O)cc2)c2cn(C)c3ccccc23)c2ccccc21	DU-145	MTT	100 µM	48 h	inhibition	~20%
COc1cc2c(cc1OS(N)(=O)=O)CCN(S(=O)(=O)c1ccccc1OC)C2	DU-145	WST-1		96 h	GI50	> 100 µM
CC(C)C[C@H](NC(=O)[C@H](Cc1ccccc1)NC(=O)c1cnccn1)B(O)O	MOLT-4	ATP luminescence			IC50	0.0037 µM
O=C(O)c1ccc(C(c2c[nH]c3ccccc23)c2c[nH]c3ccccc23)cc1	DU-145	MTT	100 µM	48 h	inhibition	34%
